Assay results taken from ChEMBL document CHEMBL1154075, “Synthesis and biological evaluation of (11)C-labeled beta-galactosyl triazoles as potential PET tracers for in vivo LacZ reporter gene imaging” (Bioorg Med Chem, 2009).
pKi: −log10 of the molar value. Values joined by “and” are separate entries in the source; they are usually repeats but may differ in a detail not shown here. Equal entries are not always repeated.

Assays:
[1] = target: Beta-galactosidase (Escherichia coli) (UniProt Q8VNN2); test: Inhibition of Escherichia coli beta-galactosidase assessed as substrate hydrolysis at 1 mg/ml after 90 mins by competitive binding assay in presence of ONPG; set-up: scale not given: the % may be the effect or the level left; conditions: tested as the 11C-labelled form
Outline: (§1)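 E. coli β-gal (10 U, 149 U/mg) was incubated at 37 °C with 1 mg/mL triazole in HEPES pH 7.0 (120 mM) containing 4 mM MgSO4 and 180 mM NaCl. ONPG (1 mg in 1 mL HEPES solution) was then added. Samples taken 15 and 90 min later were analysed by RP-HPLC with UV detection.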

[2] = target: Beta-galactosidase (Escherichia coli) (UniProt Q8VNN2); test: Inhibition of Escherichia coli beta-galactosidase assessed as substrate hydrolysis at 1 mg/ml after 15 mins by competitive binding assay in presence of ONPG; set-up: scale not given: the % may be the effect or the level left; conditions: tested as the 11C-labelled form; outline: as §1
[3] = Metabolic stability in NMRI mouse urine assessed as drug recovery at 18 MBq, iv after 30 mins by RP-HPLC; type: ADME, organism-based; conditions: in vivo, 0.5 h
Outline: (§2)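 NMRI mice under isoflurane received about 18 MBq tracer iv and were decapitated at 10 or 30 min, n = 2. Plasma was separated from heparinised blood by centrifugation; urine was taken at 30 min by bladder voiding and mixed with authentic compound. Both were analysed by gradient RP-HPLC, fractions gamma counted, and intact tracer was expressed as % of recovered radioactivity.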

[4] = Biodistribution in NMRI mouse urine at 37 MBq/ml, iv after 60 mins; type: ADME, organism-based; conditions: in vivo, 1 h
Outline: (§3)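 Male NMRI mice under isoflurane received 0.1 mL of about 37 MBq/mL tracer iv in saline (ethanol <10%). Decapitated at 2 or 60 min, n = 4 per time point. Radioactivity counted in a NaI(Tl) well counter and expressed as %ID, i.e. cpm in organ over total cpm recovered. Mean ± SD.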

Kidney [5] = test: Biodistribution in NMRI mouse kidney assessed per gram of tissue at 37 MBq/ml, iv after 60 mins; type: ADME, organism-based; conditions: in vivo, 1 h
Outline: (§4)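 Male NMRI mice (35–45 g), isoflurane-anaesthetised (2.5% in O2), given 0.1 mL tracer at about 37 MBq/mL in 0.9% NaCl (ethanol <10%) via tail vein. Killed by decapitation at 2 or 60 min p.i., n = 4 per time point. Blood and organs weighed, gamma counted and background corrected. Expressed as %ID/g; blood mass taken as 7% of body mass. Mean ± SD.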

Plasma = test: Metabolic stability in NMRI mouse plasma assessed as drug recovery at 18 MBq, iv after 30 mins by RP-HPLC; type: ADME, organism-based; conditions: in vivo, 0.5 h; outline: as §2
[6] = Octanol-phosphate buffer partition coefficient, log P of the compound; type: physicochemical
Outline: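 About 555 kBq of purified tracer was added to 2 mL n-octanol and 2 mL 0.025 M sodium phosphate pH 7.4. The mixture was vortexed 2 min at room temperature and centrifuged 5 min at 1837 g. Aliquots of each phase were weighed and gamma counted. P was taken as cpm/mL in octanol over cpm/mL in buffer, after density correction. At least triplicate.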

[7] = Biodistribution in NMRI mouse carcass at 37 MBq/ml, iv after 2 mins; type: ADME, organism-based; conditions: in vivo; outline: as §3
HEK293 [8] = test: Drug uptake in human HEK293 cells assessed as radioactivity after 120 mins; type: ADME, cell-based; conditions: hek293, 2 h
Outline: (§5)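 293T cells were lentivirally transduced with LacZ or, as control, VZV-tk, and kept in DMEM/10% FCS with 1 µg/mL puromycin. 200,000 cells per well were seeded and used after 24 h. Cells received fresh medium with 1.1 MBq tracer per well for 30–120 min at 37 °C, 5% CO2. After ice-cold PBS washes, cells were lysed; lysate and supernatant were gamma counted. Result is % radioactivity in the cell fraction, triplicate means.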

Stomach [9] = test: Biodistribution in NMRI mouse stomach assessed per gram of tissue at 37 MBq/ml, iv after 60 mins; type: ADME, organism-based; conditions: in vivo, 1 h; outline: as §4
Liver [10] = test: Biodistribution in NMRI mouse liver assessed per gram of tissue at 37 MBq/ml, iv after 60 mins; type: ADME, organism-based; conditions: in vivo, 1 h; outline: as §4
HEK293 [11] = test: Drug uptake in human HEK293 cells assessed as radioactivity after 30 mins; type: ADME, cell-based; conditions: hek293, 0.5 h; outline: as §5
[12] = Biodistribution in NMRI mouse urine at 37 MBq/ml, iv after 2 mins; type: ADME, organism-based; conditions: in vivo; outline: as §3
Brain = test: Biodistribution in NMRI mouse brain assessed per gram of tissue at 37 MBq/ml, iv after 60 mins; type: ADME, organism-based; conditions: in vivo, 1 h; outline: as §4
Blood [13] = test: Biodistribution in NMRI mouse blood assessed per gram of tissue at 37 MBq/ml, iv after 60 mins; type: ADME, organism-based; conditions: in vivo, 1 h; outline: as §4
Stomach [14] = test: Biodistribution in NMRI mouse stomach assessed per gram of tissue at 37 MBq/ml, iv after 2 mins; type: ADME, organism-based; conditions: in vivo; outline: as §4
[15] = Biodistribution in NMRI mouse carcass at 37 MBq/ml, iv after 60 mins; type: ADME, organism-based; conditions: in vivo, 1 h; outline: as §3
Kidney [16] = test: Biodistribution in NMRI mouse kidney assessed per gram of tissue at 37 MBq/ml, iv after 2 mins; type: ADME, organism-based; conditions: in vivo; outline: as §4
Blood [17] = test: Biodistribution in NMRI mouse blood assessed per gram of tissue at 37 MBq/ml, iv after 2 mins; type: ADME, organism-based; conditions: in vivo; outline: as §4
[18] = Biodistribution in NMRI mouse spleen + pancreas assessed per gram of tissue at 37 MBq/ml, iv after 60 mins; type: ADME, organism-based; conditions: in vivo, 1 h; outline: as §4
Liver [19] = test: Biodistribution in NMRI mouse liver assessed per gram of tissue at 37 MBq/ml, iv after 2 mins; type: ADME, organism-based; conditions: in vivo; outline: as §4
[20] = target: Beta-galactosidase (Escherichia coli) (UniProt P00722); test: Inhibition of beta-galactosidase
Sequence of Beta-galactosidase (Escherichia coli) (UniProt P00722) (P00722 whole entry, looked up): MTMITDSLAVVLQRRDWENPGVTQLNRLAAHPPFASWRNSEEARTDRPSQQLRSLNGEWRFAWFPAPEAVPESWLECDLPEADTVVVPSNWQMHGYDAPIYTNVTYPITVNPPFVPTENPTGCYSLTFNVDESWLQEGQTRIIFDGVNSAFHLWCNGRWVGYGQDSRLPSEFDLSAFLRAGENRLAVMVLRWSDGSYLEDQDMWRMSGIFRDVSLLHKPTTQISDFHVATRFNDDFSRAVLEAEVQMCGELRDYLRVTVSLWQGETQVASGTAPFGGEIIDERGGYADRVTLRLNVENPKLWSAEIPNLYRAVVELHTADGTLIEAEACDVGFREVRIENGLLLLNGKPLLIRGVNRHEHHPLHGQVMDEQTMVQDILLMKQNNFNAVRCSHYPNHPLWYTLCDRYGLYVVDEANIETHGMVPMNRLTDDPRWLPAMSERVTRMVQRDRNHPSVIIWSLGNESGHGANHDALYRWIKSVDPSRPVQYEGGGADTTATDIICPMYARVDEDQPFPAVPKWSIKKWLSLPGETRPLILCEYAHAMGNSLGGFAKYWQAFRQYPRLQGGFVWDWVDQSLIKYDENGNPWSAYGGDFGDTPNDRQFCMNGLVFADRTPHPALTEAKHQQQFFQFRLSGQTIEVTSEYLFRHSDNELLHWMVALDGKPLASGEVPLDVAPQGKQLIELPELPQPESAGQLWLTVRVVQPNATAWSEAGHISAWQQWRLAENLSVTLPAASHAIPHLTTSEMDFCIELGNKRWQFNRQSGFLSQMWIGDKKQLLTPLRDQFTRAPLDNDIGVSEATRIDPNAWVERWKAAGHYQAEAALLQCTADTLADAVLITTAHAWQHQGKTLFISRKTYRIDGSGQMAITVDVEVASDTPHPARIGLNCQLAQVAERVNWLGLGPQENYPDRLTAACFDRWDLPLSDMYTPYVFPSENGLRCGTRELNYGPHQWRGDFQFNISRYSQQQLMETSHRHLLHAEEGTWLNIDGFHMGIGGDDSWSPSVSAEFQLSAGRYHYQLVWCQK

Sequence of Beta-galactosidase (Escherichia coli) (UniProt Q8VNN2) (Q8VNN2 whole entry, looked up): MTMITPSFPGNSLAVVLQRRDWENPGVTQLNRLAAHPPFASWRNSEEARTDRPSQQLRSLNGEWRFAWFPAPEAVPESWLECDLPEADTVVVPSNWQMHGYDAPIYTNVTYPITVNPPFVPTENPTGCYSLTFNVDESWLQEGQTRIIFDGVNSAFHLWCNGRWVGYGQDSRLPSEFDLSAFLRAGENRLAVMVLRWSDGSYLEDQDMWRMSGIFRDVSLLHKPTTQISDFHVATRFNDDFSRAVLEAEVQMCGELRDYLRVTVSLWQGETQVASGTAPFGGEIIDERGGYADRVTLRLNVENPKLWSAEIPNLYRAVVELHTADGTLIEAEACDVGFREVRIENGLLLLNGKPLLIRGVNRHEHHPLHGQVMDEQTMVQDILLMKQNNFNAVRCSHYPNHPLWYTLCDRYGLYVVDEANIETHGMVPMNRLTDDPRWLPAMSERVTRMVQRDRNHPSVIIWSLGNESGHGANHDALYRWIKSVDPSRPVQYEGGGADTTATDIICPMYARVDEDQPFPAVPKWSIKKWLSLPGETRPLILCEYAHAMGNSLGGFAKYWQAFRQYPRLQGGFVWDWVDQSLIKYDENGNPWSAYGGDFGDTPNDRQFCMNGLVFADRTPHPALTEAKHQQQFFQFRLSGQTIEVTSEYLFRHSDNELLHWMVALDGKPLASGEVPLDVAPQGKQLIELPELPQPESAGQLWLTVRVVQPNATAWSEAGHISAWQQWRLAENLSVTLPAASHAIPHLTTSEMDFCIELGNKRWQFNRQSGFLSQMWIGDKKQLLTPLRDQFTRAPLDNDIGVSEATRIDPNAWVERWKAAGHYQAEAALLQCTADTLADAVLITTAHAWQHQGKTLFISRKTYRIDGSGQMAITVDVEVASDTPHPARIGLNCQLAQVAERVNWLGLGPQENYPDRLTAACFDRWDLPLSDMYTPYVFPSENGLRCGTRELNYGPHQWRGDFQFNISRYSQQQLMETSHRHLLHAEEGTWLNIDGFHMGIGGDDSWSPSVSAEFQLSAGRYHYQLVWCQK

Row | Stability [3] | Drug uptake [4] [%ID] | Drug uptake (Kidney [5]) | Stability (Plasma) | logP [6] | Drug uptake [7] [%ID] | Drug uptake (HEK293 [8]) [%] | Drug uptake (Stomach [9]) | Drug uptake (Liver [10]) | Drug uptake [12] [%ID] | Drug uptake (Brain) | Drug uptake (Stomach [14]) | Drug uptake [15] [%ID] | Drug uptake (Kidney [16]) | Drug uptake [18] | Drug uptake (Liver [19]) | Compound | further results
1 |  |  |  |  |  |  |  |  |  |  |  |  |  |  |  |  | COc1ccc(-c2cn([C@@H]3O[C@H](CO)[C@H](O)[C@H](O)[C@H]3O)nn2)cc1 | Activity [1]: 70%; Activity [2]: 40%
2 | Stable | 2.8 | 1 %ID and 1.4 %ID | Stable | 1.4 | 34.3 | 1.4 | 0.4 %ID and 0.2 %ID | 7.1 %ID and 3.4 %ID | 0.1 | 0 %ID and 0.2 %ID | 1.1 %ID and 0.9 %ID | 12.2 | 7.2 %ID and 5.7 %ID | 0.4 %ID and 1.2 %ID | 12.1 %ID and 25.8 %ID | [11CH3]Oc1ccc2cc(-c3cn([C@@H]4O[C@H](CO)[C@H](O)[C@H](O)[C@H]4O)nn3)ccc2c1 | Drug uptake (HEK293 [11]): 0.6%; Drug uptake (Blood [13]): 4.2 %ID and 1.6 %ID; Drug uptake (Blood [17]): 50.9 %ID and 18.6 %ID
3 |  |  |  |  |  |  |  |  |  |  |  |  |  |  |  |  | OC[C@H]1O[C@@H](n2cc(-c3ccccc3)nn2)[C@H](O)[C@@H](O)[C@H]1O | pKi [20]: 3.48
4 | Stable | 47.5 | 4 %ID and 4.4 %ID | Stable | -0.1 | 38.1 | 0.4 | 0.9 %ID and 1.4 %ID | 13.4 %ID and 6.3 %ID | 3.1 | 0 %ID and 0.3 %ID | 0.9 %ID and 1.5 %ID | 19.6 | 16.1 %ID and 19.3 %ID | 0.6 %ID and 1.7 %ID | 18.7 %ID and 8.7 %ID | [11CH3]Oc1ccc(-c2cn([C@@H]3O[C@H](CO)[C@H](O)[C@H](O)[C@H]3O)nn2)cc1 | 
